In general, EC50 refers to the concentration needed to bring the measured effect to its halfway point. Read a low EC50 as a more potent agent.

Each structure is given as a SMILES string.

For 21 compounds, EC50 results are on record in ChEMBL document CHEMBL1131135, “Substituted 4-acylpyrazoles and 4-acylpyrazolones: synthesis and multidrug resistance-modulating activity” (J Med Chem, 1998).

In one experiment the test system is L5178Y. Kind of experiment: Compound was tested for inhibition of rhodamine 123 efflux in mdr 1 transfectant L5178Y VMDRI C.06 mouse lymphoma cells. In kind it is functional, cell-based. The essentials: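 Cells at 1 × 10⁶/mL in RPMI1640 preloaded with rhodamine 123 (final 0.2 μg/mL, 0.53 μmol/L) for 15 min at 37 °C, then resuspended in 37 °C medium with modulator (eight concentrations, 1:2.5 serial dilution, 3 nM–500 μM). Aliquots taken at 0, 30, 60, 90, 120 s into ice-cold verapamil stop solution. Read by flow cytometry, 5000 events. Vmax/Km from exponential fit, parental-line diffusion subtracted. EC50 from dose–response, mean of ≥5 experiments.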

For experiment [1], the target named is ATP-dependent translocase ABCB1 (Homo sapiens, UniProt P08183). The experiment can be described thus: Compound was tested for inhibition of daunomycin efflux in the resistant human T-lymphoblast cell line CEM vcr1000. In kind it is functional, cell-based, CCRF-CEM.
Chain of ATP-dependent translocase ABCB1 (P08183 whole entry): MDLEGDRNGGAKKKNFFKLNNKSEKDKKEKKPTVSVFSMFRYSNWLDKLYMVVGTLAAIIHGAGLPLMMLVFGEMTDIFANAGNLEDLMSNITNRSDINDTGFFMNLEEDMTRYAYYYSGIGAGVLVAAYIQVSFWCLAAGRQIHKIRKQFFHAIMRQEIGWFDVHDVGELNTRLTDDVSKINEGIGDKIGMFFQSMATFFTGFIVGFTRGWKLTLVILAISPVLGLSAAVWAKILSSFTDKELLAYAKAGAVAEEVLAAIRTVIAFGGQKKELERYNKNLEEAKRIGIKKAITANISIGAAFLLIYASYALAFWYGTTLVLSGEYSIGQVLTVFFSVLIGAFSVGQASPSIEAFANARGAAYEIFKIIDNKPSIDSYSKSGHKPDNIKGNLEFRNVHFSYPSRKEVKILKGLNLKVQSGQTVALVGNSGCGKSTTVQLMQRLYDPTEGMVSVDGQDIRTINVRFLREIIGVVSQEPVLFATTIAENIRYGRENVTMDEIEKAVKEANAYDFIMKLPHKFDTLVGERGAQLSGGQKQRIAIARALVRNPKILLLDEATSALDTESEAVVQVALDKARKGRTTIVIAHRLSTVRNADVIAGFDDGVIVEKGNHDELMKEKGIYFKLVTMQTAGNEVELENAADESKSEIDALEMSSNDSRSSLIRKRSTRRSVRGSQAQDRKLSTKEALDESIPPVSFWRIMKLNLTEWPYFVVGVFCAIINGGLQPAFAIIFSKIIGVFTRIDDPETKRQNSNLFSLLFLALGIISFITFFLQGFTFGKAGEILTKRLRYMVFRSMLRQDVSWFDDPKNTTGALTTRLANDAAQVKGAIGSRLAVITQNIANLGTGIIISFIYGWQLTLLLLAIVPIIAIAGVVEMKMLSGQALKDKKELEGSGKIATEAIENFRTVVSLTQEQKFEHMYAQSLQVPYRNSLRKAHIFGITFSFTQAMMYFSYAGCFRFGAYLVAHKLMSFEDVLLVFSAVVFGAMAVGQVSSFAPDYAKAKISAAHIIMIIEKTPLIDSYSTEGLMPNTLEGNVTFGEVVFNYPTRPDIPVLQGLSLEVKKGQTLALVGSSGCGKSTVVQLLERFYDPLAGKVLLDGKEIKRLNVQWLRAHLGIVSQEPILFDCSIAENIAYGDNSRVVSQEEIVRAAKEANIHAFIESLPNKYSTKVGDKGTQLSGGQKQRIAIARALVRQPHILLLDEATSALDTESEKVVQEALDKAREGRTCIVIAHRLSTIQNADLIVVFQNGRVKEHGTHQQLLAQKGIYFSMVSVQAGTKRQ

As to `CCCNCC(O)Cn1c(C)c(C(=O)c2ccccc2)c(=O)n1-c1ccccc1` (centres undefined), the EC50 stood at 64.5 µM in the experiment with L5178Y and 28.2 µM in experiment [1].
The compound `CCCNc1c(C(=O)CCc2ccccc2)c(C)nn1-c1ccccc1` came in with a half-maximal effective concentration (EC50) in experiment [1] of 8.38 µM.
On to `CCCCNCC(O)Cn1c(C)c(C(=O)CCc2ccccc2)c(=O)n1-c1ccccc1` (centres undefined), for which the EC50 came to 4.02 µM in the experiment on L5178Y and 2.69 µM in experiment [1].
The corresponding values for `Cc1c(C(=O)c2ccccc2)c(=O)n(-c2ccccc2)n1CC(O)CNC(C)C` (centres undefined) are 226 µM and 83.2 µM.
The corresponding values for `Cc1c(C(=O)c2cccs2)c(=O)n(-c2ccccc2)n1CC(O)CNC(C)C` (centres undefined) are 648 µM and 123 µM.
In the case of `Cc1c(C(=O)c2ccccc2)c(=O)n(C)n1CC(O)CN(C(C)C)C(C)C` (centres undefined), the concentration for a half-maximal effect (EC50) in experiment [1] amounted to 24.1 µM.
For `Cc1c(C(=O)c2ccccc2)c(=O)n(-c2ccccc2)n1CC(O)CN(C(C)C)C(C)C` (centres undefined), the values for the half-maximal effective concentration (EC50) (with L5178Y; in experiment [1]) were 21.9 µM and 12.6 µM, respectively.
Compound `Cc1ccccc1N1CCN(CC(O)Cn2c(C)c(C(=O)CCc3ccccc3)c(=O)n2-c2ccccc2)CC1` (centres undefined) returned a half-maximal effective concentration (EC50) in experiment [1] of 0.21 µM.
Same read-out and setting: the result for `Cc1nn(C)c(OCC(O)CN(C(C)C)C(C)C)c1C(=O)c1ccccc1` (centres undefined) reads 1.21 µM; that for `CCC/N=C(\CCc1ccccc1)c1c(C)[nH]n(-c2ccccc2)c1=O`, 3.79 µM.
The same measure, in the same setting: with `CCC/N=C(\c1ccccc1)c1c(C)[nH]n(C)c1=O` the figure was 273 µM; with `CC1=NN(c2ccccc2)C(=O)/C1=C(/c1ccccc1)N1CCN(c2ccccc2C)CC1`, 0.68 µM.
As to `Cc1ccccc1N1CCN(CC(O)Cn2c(C)c(C(=O)c3ccccc3)c(=O)n2-c2ccccc2)CC1` (centres undefined), the 50% effective concentration (EC50) in the experiment with L5178Y is 2.43 µM; in experiment [1] it was 0.89 µM.
With `Cc1c(C(=O)c2cccs2)c(=O)n(-c2ccccc2)n1CC(O)CNC(C)(C)C` (centres undefined), the EC50 in the experiment with L5178Y is 94.7 µM; in experiment [1] it was 72.4 µM.
The corresponding values for `CCCNCC(O)Cn1c(C)c(C(=O)c2cccs2)c(=O)n1-c1ccccc1` (centres undefined) are 174 µM and 72.4 µM.
The corresponding values for `Cc1c(C(=O)CCc2ccccc2)c(=O)n(-c2ccccc2)n1CC(O)CNC(C)C` (centres undefined) are 34.2 µM and 11.8 µM.
For `Cc1c(C(=O)c2ccccc2)c(=O)n(-c2ccccc2)n1CC(O)CNC(C)(C)C` (centres undefined) the same measures were 168 µM and 81.3 µM.
For `Cc1nn(-c2ccccc2)c(OCC(O)CN(C(C)C)C(C)C)c1C(=O)c1ccccc1` (centres undefined), the EC50 is 2.22 µM in the experiment with L5178Y and 1.06 µM in experiment [1].
On to `CCCNCC(O)Cn1c(C)c(C(=O)CCc2ccccc2)c(=O)n1-c1ccccc1` (centres undefined), for which the EC50 amounted to 15.2 µM in the experiment on L5178Y and 6.31 µM in experiment [1].
With `CCCNc1c(C(=O)c2ccccc2)c(C)nn1-c1ccccc1`, the half-maximal effective concentration (EC50) in experiment [1] stood at 11 µM.
In the case of `Cc1c(C(=O)CCc2ccccc2)c(=O)n(-c2ccccc2)n1CC(O)CNC(C)(C)C` (centres undefined), the EC50 in the experiment with L5178Y was 17.8 µM; in experiment [1], 7.76 µM.
